ChEMBL document CHEMBL1806366, “Synthesis and structure-activity relationship of new 1,5-dialkyl-1,5-benzodiazepines as cholecystokinin-2 receptor antagonists” (Bioorg Med Chem, 2011)
In brackets after ≈: the same amount, converted by molar mass. Activity calls are given as the source filed them. The calls are words filed in the database; no cut-off is given here.

Assays:
[1] = Clearance in dog administered as methocel suspension; type: ADME, organism-based, Canis lupus familiaris; conditions: in vivo
[2] = Clearance in rat administered as methocel suspension; type: ADME, organism-based; conditions: in vivo
[3] = Volume of distribution in dog administered as methocel suspension; type: ADME, organism-based, Canis lupus familiaris; conditions: in vivo
[4] = (§1) Volume of distribution in rat administered as methocel suspension; type: ADME, organism-based; conditions: in vivo
[5] = Half life in dog administered as methocel suspension; type: ADME, organism-based, Canis lupus familiaris; conditions: in vivo
[6] = Half life in rat administered as methocel suspension; type: ADME, organism-based; conditions: in vivo
[7] = Oral bioavailability in dog administered as methocel suspension; type: ADME, organism-based, Canis lupus familiaris; conditions: in vivo
[8] = (§2) Oral bioavailability in rat administered as methocel suspension; type: ADME, organism-based; conditions: in vivo
[9] = target: T1, Cholecystokinin receptor type A (Rattus norvegicus, UniProt P30551); assay: Displacement of [3H]CCK8 from rat pancreas CCK1 receptor at by liquid scintillation counting
T1 sequence (P30551 whole entry): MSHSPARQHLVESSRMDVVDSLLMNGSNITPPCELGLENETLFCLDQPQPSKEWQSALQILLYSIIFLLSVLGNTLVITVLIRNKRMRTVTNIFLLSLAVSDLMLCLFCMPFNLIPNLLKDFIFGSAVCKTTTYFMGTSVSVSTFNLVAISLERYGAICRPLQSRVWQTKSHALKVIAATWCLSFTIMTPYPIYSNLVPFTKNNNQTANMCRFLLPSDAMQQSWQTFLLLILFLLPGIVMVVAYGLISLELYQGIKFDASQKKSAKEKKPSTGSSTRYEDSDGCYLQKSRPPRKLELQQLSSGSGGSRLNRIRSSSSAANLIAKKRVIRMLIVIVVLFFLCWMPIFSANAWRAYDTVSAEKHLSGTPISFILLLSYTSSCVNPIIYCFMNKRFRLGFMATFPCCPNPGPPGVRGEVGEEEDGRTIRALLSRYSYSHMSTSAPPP
Procedure, shortened: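 Rat pancreas membranes incubated at 37 °C with [³H]-CCK8s at 0.2 nM; nonspecific binding defined with L-364,718. Bound and free ligand separated by filtration over GF/C filters, then counted by liquid scintillation. Ki calculated using Bmax and KD from separate saturation binding isotherms.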

[10] = Selectivity ratio of pKi for guinea pig brain CCK2 receptor to pKi for rat pancreas CCK1
Procedure, shortened: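 Radioligand displacement binding to guinea pig brain membranes (CCK2, incubated at 25 °C) and rat pancreas membranes (CCK1, incubated at 37 °C) with 0.2 nM [³H]-CCK8s. Non-specific binding was defined with L-365,260 (CCK2) or L-364,718 (CCK1). Bound ligand was separated by GF/C filtration and counted by liquid scintillation. Ki values were derived for each subtype, with KD and Bmax taken from separate saturation isotherms.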

[11] = Displacement of [3H]CCK8 from guinea pig brain CCK2 receptor by liquid scintillation counting; set-up: species or system Cavia porcellus
Procedure, shortened: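 Guinea pig brain membranes incubated at 25 °C with [³H]-CCK8s at 0.2 nM; nonspecific binding defined with L-365,260. Bound and free ligand separated by filtration over GF/C filters, then counted by liquid scintillation. Ki calculated using Bmax and KD from separate saturation binding isotherms.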

[12] = Solubility of the compound at pH 2.4; type: physicochemical; conditions: buffer
Mus musculus [13] = assay: Anxiolytic activity in po dosed mouse measured after 60 mins post dose by black/white box test; type: functional
Procedure, shortened: (§3)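 Mice dosed orally 60 min before testing, then placed in the centre of the illuminated white compartment of a two-part black/white box. Time spent exploring the white and black sides recorded; longer time in the white side read as anxiolytic effect. Model used for both potency and duration of action.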

Mus musculus [14] = assay: Anxiolytic activity in po dosed mouse assessed as duration of action of the compound measured after 60 mins post dose by black/white box test; type: functional; procedure, shortened: as §3
Mus musculus [15] = assay: Anxiolytic activity in mouse up to 300 ug/kg, po measured after 60 mins post dose by black/white box test; type: functional, organism-based; procedure, shortened: as §3
Rattus norvegicus [16] = assay: as §1; type: ADME, organism-based; conditions: in vivo
Rattus norvegicus [17] = assay: as §2; type: ADME, organism-based; conditions: in vivo
[18] = Mus musculus, po, 1 h, read-out: ED50

clearance [1] [mL/min] | clearance [2] [mL/min] | Vd [3] [L/kg] | Vd [4] [L/kg] | half-life [5] [h] | half-life [6] [h] | bioavailability [7] [%] | bioavailability [8] [%] | Ki [9] [nM] | Ki selectivity ratio (CCK1 Ki / CCK2 Ki) [10] | pKi [11] | solubility ([12]; read-out: solubility) [µg/mL] | solubility [12] [µg/mL] | Vd (Rattus norvegicus [16]) [L/kg] | F (Rattus norvegicus [17]) [%] | Compound | ED50 (Mus musculus [13]; [18]) [µg/kg] | Time (Mus musculus [14]) [h] | Activity (Mus musculus [15]) | ED50 (Mus musculus [13]) [µg/kg]
14 | 34 | 1 | 1.1 | 0.9 | 0.38 | 36 | 18 | 676 | 234 | 8.54 | 450 (≈ 912 µM) | – | – | – | CC(C)CCN1C(=O)C(NC(=O)Nc2ccccc2)C(=O)N(CCN2CCOCC2)c2ccccc21 (racemic) | 0.011 | 2 | – | –
23 | 37 | 2.5 | 3.1 | 1.3 | 1 | 40 | 20 | 3310 | 759 | 8.36 | 850 (≈ 1880 µM) | – | – | – | CC(C)CCN1C(=O)C(NC(=O)Nc2ccccc2)C(=O)N(CCN(C)C)c2ccccc21 (racemic) | 0.041 | 2 | – | –
– | 28 | – | 2.7 | – | 1.1 | – | 5 | 3240 | 3240 | 9 | 850 (≈ 1600 µM) | – | – | – | CN(C)CCN1C(=O)C(NC(=O)Nc2ccccc2)C(=O)N(CC23CC4CC(CC(C4)C2)C3)c2ccccc21 (racemic) | 0.004 | 4 | – | –

The remaining lines, values behind:

Compound | clearance [1] [mL/min] | clearance [2] [mL/min] | Vd [3] [L/kg] | Vd [4] [L/kg] | half-life [5] [h] | half-life [6] [h] | bioavailability [7] [%] | bioavailability [8] [%] | Ki [9] [nM] | Ki selectivity ratio (CCK1 Ki / CCK2 Ki) [10] | pKi [11] | solubility ([12]; read-out: solubility) [µg/mL] | solubility [12] [µg/mL] | Vd (Rattus norvegicus [16]) [L/kg] | F (Rattus norvegicus [17]) [%] | ED50 (Mus musculus [13]; [18]) [µg/kg] | Time (Mus musculus [14]) [h] | Activity (Mus musculus [15]) | ED50 (Mus musculus [13]) [µg/kg]
CC(C)CCN1C(=O)C(NC(=O)Nc2ccc(O)cc2)C(=O)N(CCN2CCOCC2)c2ccccc21 (racemic) | – | – | – | – | – | – | – | – | 8320 | 1120 | 8.13 | 450 (≈ 883 µM) | – | – | – | – | – | inactive | –
O=C(Nc1ccccc1)NC1C(=O)N(CCN2CCOCC2)c2ccccc2N(CC23CC4CC(CC(C4)C2)C3)C1=O (racemic) | 34 | 12 | 4.8 | 1 | 1.6 | 1.1 | 9 | 13 | 2040 | – | 9.24 | – | 230 (≈ 402 µM) | – | – | – | – | – | 0.001
O=C(Nc1ccccc1)NC1C(=O)N(CCN2CCOCC2)c2ccccc2N(CC23CC4CC(CC(C4)C2)C3)C1=O (single isomer, unassigned; (-)) | – | – | – | – | – | – | – | – | 2040 | – | 9.64 | 230 (≈ 402 µM) | – | 1.1 | 10 | 0.002 | 4 | – | –
